How the values were obtained:
[1] = test system: Mus musculus; test: Percent increase in life span of mice bearing L1210 ascites cells compared to control (in vivo); type: functional
Outline: (§1)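 BDF1 female mice (18-20 g), groups of six, implanted ip with 10^5 L1210 ascites cells. On day 1 (24 h later), a single ip injection of test agent at 200 mg/kg, alone or with cyclophosphamide at 100 mg/kg, as a solution or suspension in 5% Tween 80 in normal saline, pH 4. Acetals were heated at 80 °C for 2 h just before injection. Vehicle-only controls were run. Deaths were recorded daily. %ILS = (mean treated life span − mean control)/mean control × 100, with survivors capped at 30 days. Survival was scored as the percent of each group alive 50 days after day 1.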

[2] = test system: Mus musculus; test: Percent animals surviving 50 days from day 1 (in vivo); type: functional; outline: as §1

SMILES	ILC [1] [%]	Cures [2] [%]
CCOC(CCP(=O)(OCC)OCC)OCC	204	83
CCOP(=O)(CC=O)OCC	180	67
CCOP(=O)(CCC=O)c1ccccc1 (stereo not given)	175	83
CCOC(CCP(=O)(OCC)c1ccccc1)OCC (stereo not given)	166	50
Cc1ncc(CO)c(C=O)c1O [PYRIDOXAL]	164	33

Reference: ChEMBL document CHEMBL1121408, “Cyclophosphamide potentiation and aldehyde oxidase inhibition by phosphorylated aldehydes and acetals” (J Med Chem, 1980)
